# Bioassay records (PubChem BioAssay)
# Scp1 inh: blocks human Scp-1 phosphatase activity; Recombinant Scp1, phosphopeptide, malachite green phosphate absorbance; inhibition, % at 20 µM; 0.88% of 340,000 active; AID 493091;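 active = inhibition above about 50% at 20 µM, limit read from the data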;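 also: plate controls were DMSO wells with enzyme for no effect and wells lacking enzyme for full effect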
# Target sequence (Q9GZU7 76-261 limits assumed): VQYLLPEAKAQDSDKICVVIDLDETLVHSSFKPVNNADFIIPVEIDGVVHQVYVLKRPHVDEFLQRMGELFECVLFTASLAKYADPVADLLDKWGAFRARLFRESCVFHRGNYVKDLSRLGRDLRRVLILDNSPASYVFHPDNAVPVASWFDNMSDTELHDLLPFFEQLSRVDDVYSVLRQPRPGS
#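 Times: enzyme reaction 45 min at room temperature, colour 5 min, stabilisation 30 min. Material: SCP-1 catalytic fragment, aa 76-261. Medium: Acidic Tris acetate buffer with magnesium and detergent. Signal: colorimetric free-phosphate detection, absorbance 630 nm. Read-out basis: % inhibition of SCP-1 phosphate liberation. Reagent: Phosphorylated 17-residue peptide substrate.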
# LMPTP block: LMPTP (human) inhibition; P24666; recombinant LMPTP-A, OMFP fluorogenic substrate, fluorescence intensity; inhibition, % at 20 µM; 0.22% of 360,000 active; AID 651560;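 active = compounds that cut the enzyme signal by at least half of the control window in the single-dose screen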;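 also: plate controls were DMSO wells with enzyme plus substrate for no effect and substrate without enzyme for full effect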
# Target sequence (P24666 whole entry, looked up): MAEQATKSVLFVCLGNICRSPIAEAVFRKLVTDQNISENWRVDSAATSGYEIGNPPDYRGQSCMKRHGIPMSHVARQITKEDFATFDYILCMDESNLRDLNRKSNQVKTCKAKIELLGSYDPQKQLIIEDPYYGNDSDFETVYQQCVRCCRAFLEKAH
#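 Test system: LMPTP-A phosphatase enzyme. Amount: LMPTP-A at 0.625 nM final in the reaction. Reagent: OMFP substrate, 400 µM final. Times: 50 min at room temperature. Signal: endpoint fluorescence intensity from OMFP dephosphorylation. Read-out basis: % inhibition. Benchmarks: no-enzyme and uninhibited controls.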
# rCAG RNA binder: binds r(CAG) RNA repeats; r(CAG) RNA repeat, TO-PRO-1 dye displacement fluorescence; inhibition, % at 3 µM; 1.3% of 370,000 active; AID 651821;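 active = inhibition above the plate cutoff, the mean of all test compounds on that plate plus 3 SD, cut at about 35% in these data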;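 also: 0% = DMSO alone and 100% = 100 µM mitoxantrone as full dye displacement; higher means more dye released from RNA so lower well fluorescence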
# NadD block: NadD (S. aureus) enzyme inhibition; purified NadD enzyme, colorimetric absorbance read-out; inhibition, % at 20 µM; 0.78% of 360,000 active; AID 602399; in the data active = inhibition above about 26%
# STEP inh: inhibitors of human striatal-enriched phosphatase STEP. inhibition, % at 20 µM. recombinant STEP, OMFP fluorogenic substrate, fluorescence. P54829. 0.25% of 360,000 active;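 active = inhibition at 20 µM, scaled per plate between control wells, above about 37%, limit read from the data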;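 also: 0% = DMSO with enzyme and substrate and 100% = substrate only without enzyme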
#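 System: isolated STEP enzyme; schedule: 20 min enzyme reaction at room temperature, protected from light; medium: Bis-Tris buffer pH 6.0, 2.5 mM DTT, 0.005% Tween 20; signal: fluorescence, 480/540 nm; dosing: single compound dose of 20 µM, 1% DMSO final; also added: OMFP substrate, 25 µM final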
# * = called active by the depositor; x = not tested or not shown. Rows were chosen to be rich in hits. Some 2.6% of all compounds tested hit in one or more screens of this group.
SMILES,Scp1 inh,LMPTP block,rCAG RNA binder,NadD block,STEP inh
CCCc1n(CC(O)COCc2ccccc2)c2ccccc2[n+]1C (stereo not drawn),21,1,-2,3,-3
CCOC(=O)[C@]12CCCC=C1N(Cc1ccc(OC)cc1)C(=O)[C@@H]2CC(=O)N1CCCCC1,x,x,-1,x,x
O=C1C(Cl)=C(N2CCCCC2)C(=O)C(Cl)=C1c1cnc(N2CCCCC2)s1,6,16,x,33*,8
O=C1CCCC(O)=C1N=Nc1cccc(C(=O)O)c1,61*,5,7,3,5
O=C(O)CCN1C(=O)/C(=C\c2ccc(OCc3ccccc3)c(OCc3ccccc3)c2)SC1=S,16,14,12,31*,7
O=[N+]([O-])c1cc(CN2CCN(c3ccccc3)CC2)c(O)c2ncccc12,-4,5,2,71*,4
O=C(O)C1Nc2c(O)cccc2C2C=CCC12 (stereo not drawn),71*,74*,82*,40*,16
Cc1c(C(=O)NNC(=O)c2csc(N3CCOCC3)n2)oc2ccccc12,25,-1,7,7,1
N#Cc1c(C(F)(F)F)cc(-c2ccco2)nc1SCc1ccncc1,-2,4,6,14,2
O=C(O)c1cc(N/N=C/c2ccc(N3CCOCC3)s2)ccc1Cl,-11,0,75*,13,-1
S=C(Nc1cccc(Cl)c1)OC1CCC12CCC(c1ccccc1)CC2 (stereo not drawn),x,x,6,x,x
O=C1CCCN1CCCNc1nc(NCc2ccccc2)nc2ccsc12,x,67*,1,-5,0
CC(C)Nc1nc2ccccc2c(=O)[nH]1,-11,0,-1,1,3
CCc1ccc(N=C2NC(=O)/C(=C/c3cc(OC)c(OC)c(OC)c3)S2)cc1,-3,1,23,5,1
Cc1cccc(C(=O)Nc2sc(-c3ccccc3)cc2C(=O)O)c1,-11,1,94*,0,-2
C/C(=N\OCc1nc2ccccc2c(=O)n1/N=C/c1cc([N+](=O)[O-])ccc1O)c1ccccc1,-20,3,62*,32*,2
NC(=S)NN=Cc1ccc(-c2ccc(S(=O)(=O)Nc3ncccn3)cc2)o1,3,13,30,20,3
CSc1ccc(C=NNC(=O)c2cc(-c3ccc(Cl)cc3)n[nH]2)cc1,x,x,5,x,x
N=c1c(C(=O)NCc2ccc(F)cc2)cc2c(=O)n3ccccc3nc2n1Cc1ccco1,16,49,13,31*,0
CCOc1ccccc1/C=C\c1nc(O)c([N+](=O)[O-])c(=O)[nH]1,-10,0,3,-1,1
NC(=O)c1ccc(Cc2ncc(C(F)(F)F)cc2Cl)s1,-4,0,-1,-5,-17
NC(=S)NN=C1Cc2cccc3cccc1c23,8,53*,4,28,2
N#Cc1ccc(OCCCN2CCC(C(O)(C3=CCCC3)c3ccccc3)CC2)cc1 (stereo not drawn),x,x,0,x,x
Cc1ccc(NC(=O)c2nc[nH]c2C(=O)NCCN(CCNC(=O)c2[nH]cnc2C(=O)Nc2ccc(C)cc2)CCNC(=O)c2[nH]cnc2C(=O)Nc2ccc(C)cc2)cc1,2,1,3,38*,-4
CCOC(=O)c1cc(-c2ccccc2)sc1NC(=O)C(C)C,-12,1,2,2,0
SMILES,Scp1 inh,LMPTP block,rCAG RNA binder,NadD block,STEP inh
CCCCn1c(NC(=O)c2ccco2)c(S(=O)(=O)c2ccc(C)cc2)c2nc3ccccc3nc21,-3,6,59*,24,-2
O=c1[nH]c(/C=C\c2cccc(O)c2)nc(O)c1[N+](=O)[O-],-4,-1,4,-4,4
COC(=O)[C@]12C[C@H](CC(=O)NCCC(C)C)C(=O)N(Cc3ccc(Cl)cc3Cl)C1=C[C@H](C(C)(C)C)O[C@@H]2C,x,x,9,x,x
CCCCCCCCCCCCCCCC[n+]1cccc2ccccc21,75*,4,8,53*,18
CN1CCN(c2cc(N3CCN(C(=O)c4ccco4)CC3)c3c4c(onc24)-c2ccccc2C3=O)CC1,6,8,x,34*,4
CC(C(=O)Nc1ccc(C(=O)O)c(O)c1)N1C(=O)/C(=C\c2ccco2)SC1=S (stereo not drawn),70*,23,x,9,64*
COC(=O)c1ccc2c(c1)C(C)(C)C(/C=C/c1ccc(OC)c(OC)c1OC)=[N+]2C,96*,-2,1,19,-6
Cc1ccc(-c2nnn(CC(=O)Nc3ccc4nn(-c5ccccc5)nc4c3)n2)o1,-2,0,5,34*,-5
COC(=O)C1CN(Cc2cn(Cc3ccccc3)nn2)CCS(=O)(=O)N1Cc1ccc(F)cc1 (stereo not drawn),x,x,2,x,x
COc1cccc2cc(C(=O)CS(=O)(=O)c3ccc(Cl)cc3)c(=O)oc12,3,0,47*,8,2
C=CCc1cccc2cc(C(=O)Nc3ccccc3C(=O)O)c(=O)oc12,33,-1,38*,4,6
O=C(CNS(=O)(=O)c1cc2ccccc2s1)N1CCN(c2ccccn2)CC1,x,x,3,x,x
N=c1c(C(=O)NCc2ccco2)cc2c(=O)n3ccccc3nc2n1Cc1ccc(Cl)cc1,16,52*,0,26,5
O=C1NC(=S)S/C1=C\c1ccc(SCc2ccco2)o1,77*,76*,x,24,50*
CCOc1cc(/C=N/Nc2nc(-c3cccc(S(=O)(=O)N4CCCC4)c3)cs2)ccc1O,-9,2,25,45*,-3
NC1=NC(=O)/C(=C\c2ccc(O)c([N+](=O)[O-])c2)S1,11,-19,6,1,2
Cc1ccc(-n2c(C)cc(-c3csc(N)n3)c2C)cc1,6,4,17,30*,2
COC(=O)C1CN(CC(C)C)CCS(=O)(=O)N1Cc1ccc(C(F)(F)F)cc1 (stereo not drawn),x,x,-2,x,x
Cc1cccc(NC(=O)Nc2nc3ncccn3c2-c2ccccc2)c1,x,x,0,x,x
O=C(Oc1ccc2c(c1)OCO2)c1cc2c(s1)CCC2,65*,52*,28,24,7
CCOc1cc(/C=C2/C(=N)N3N=C(C)SC3=NC2=O)ccc1OS(=O)(=O)c1ccc(C)cc1,-9,1,12,6,-1
COc1ccc(/C=N/n2c(COc3ccccc3)n[nH]c2=S)cc1OC,-9,-4,6,-2,2
